Source: article PMC10759174 (RSC Advances, 2024)

Columns and labels:
[1] = DPPH free radical scavenging assay; conditions: at a concentration of 1000 μg mL^−1
Procedure, shortened: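 DPPH 0.1 mM in ethanol, 1 mL, added to 3 mL of test compound solution in ethanol at 1000 μg mL−1. The mixture was shaken vigorously, left 30 min at room temperature, and absorbance read at 517 nm. Ascorbic acid served as reference, run in triplicate. % scavenging = (A0 − A1)/A0 × 100, where A0 is control-reaction absorbance and A1 is absorbance with sample.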

ovine COX-1 = biological target: T1, ovine COX-1 (Ovis aries, UniProt P05979); experiment: COX-1 inhibitor screening assay kit; assay type: biochemical
T1 sequence (P05979 25-600): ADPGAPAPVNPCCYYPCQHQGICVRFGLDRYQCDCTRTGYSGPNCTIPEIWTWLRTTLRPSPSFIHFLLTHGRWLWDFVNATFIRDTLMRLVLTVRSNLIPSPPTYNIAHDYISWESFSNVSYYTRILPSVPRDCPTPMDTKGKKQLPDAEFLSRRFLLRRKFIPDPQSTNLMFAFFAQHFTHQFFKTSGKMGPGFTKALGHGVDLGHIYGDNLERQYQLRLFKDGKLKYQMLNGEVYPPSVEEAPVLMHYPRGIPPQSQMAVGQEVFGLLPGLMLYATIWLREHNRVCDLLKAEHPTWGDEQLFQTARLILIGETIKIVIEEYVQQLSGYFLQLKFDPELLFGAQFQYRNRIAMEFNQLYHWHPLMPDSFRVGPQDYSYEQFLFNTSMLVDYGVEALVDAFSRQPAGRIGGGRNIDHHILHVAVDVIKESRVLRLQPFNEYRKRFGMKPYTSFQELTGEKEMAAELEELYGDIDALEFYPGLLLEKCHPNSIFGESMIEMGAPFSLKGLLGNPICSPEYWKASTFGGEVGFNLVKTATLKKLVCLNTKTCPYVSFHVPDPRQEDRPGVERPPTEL

human recombinant COX-2 = biological target: T2, human recombinant COX-2 (Homo sapiens, UniProt P35354); experiment: COX-2 inhibitor screening assay kit; assay type: biochemical; conditions: for IC50 COX-1/COX-2 (in vitro COX-2 selectivity index): IC50 of COX-1/COX-2
T2 sequence (P35354 18-604): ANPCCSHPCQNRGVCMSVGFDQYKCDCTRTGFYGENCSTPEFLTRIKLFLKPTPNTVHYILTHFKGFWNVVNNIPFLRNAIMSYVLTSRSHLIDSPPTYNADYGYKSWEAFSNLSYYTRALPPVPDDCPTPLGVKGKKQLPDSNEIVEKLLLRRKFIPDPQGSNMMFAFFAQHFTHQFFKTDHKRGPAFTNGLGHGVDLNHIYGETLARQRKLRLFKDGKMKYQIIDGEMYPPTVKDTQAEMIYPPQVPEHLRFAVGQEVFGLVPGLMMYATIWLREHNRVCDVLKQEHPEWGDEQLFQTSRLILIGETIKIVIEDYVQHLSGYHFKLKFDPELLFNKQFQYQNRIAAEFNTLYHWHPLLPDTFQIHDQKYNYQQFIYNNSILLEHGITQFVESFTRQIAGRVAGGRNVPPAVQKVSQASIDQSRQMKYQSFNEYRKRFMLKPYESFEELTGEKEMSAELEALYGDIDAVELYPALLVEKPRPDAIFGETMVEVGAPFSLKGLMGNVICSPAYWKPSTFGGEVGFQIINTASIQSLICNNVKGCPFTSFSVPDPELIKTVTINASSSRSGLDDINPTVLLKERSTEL

Row | SMILES | DPPH scavenging% [1] | IC50 (ovine COX-1) | IC50 (human recombinant COX-2) | IC50 COX-1/COX-2 (in vitro COX-2 selectivity index) (human recombinant COX-2) | DPPH scavenging% ([1]; listed as Comp. 4) | DPPH scavenging% ([1]; listed as Comp. 11)
1 | O=C1O[C@H]([C@@H](O)CO)C(O)=C1O [Ascorbic acid, ascorbic acid, reference compound] | 97% | – | – | – | – | –
2 | NC1=NC(=S)NC12CCCCC2 [Compound 4, 4-Amino-1,3-diazaspiro[4.5]dec-3-ene-2-thione] | – | 7.5 µM | 0.135 µM | 55.56 µM | 61.1% | –
3 | O=C1CCC(=O)C2(CCCCC2)N1 [Compound 6, 1-Azaspiro[5.5]undecane-2,5-dione] | 74.4% | 11.5 µM | 0.089 µM | 129.21 µM | – | –
4 | O=C1NC2(CCCCC2)c2nc3c(c(-c4ccccc4)c21)CCCC3 [Compound 11, 9′-Phenyl-5′,6′,7′,8′-tetrahydrospiro[cyclohexane-1,3′-pyrrolo[3,4-b]quinolin]-1′(2′H)-one] | – | 10.5 µM | 0.06 µM | 175.00 µM | – | 86.1%
5 | O=C1NC2(CCCCC2)c2[nH]c(=S)nc(-c3ccccc3)c21 [Compound 14, 4′-Phenyl-2′-thioxo-1′,2′-dihydrospiro[cyclohexane-1,7′-pyrrolo[3,4-d]pyrimidin]-5′(6′H)-one] | 66.5% | 6 µM | 0.08 µM | 75.00 µM | – | –
6 | Cc1cc(-c2ccccc2)c2c(n1)C1(CCCCC1)NC2=O [Compound 17, 2′-Methyl-4′-phenylspiro[cyclohexane-1,7′-pyrrolo[3,4-b]pyridin]-5′(6′H)-one] | – | 8 µM | 0.099 µM | 80.81 µM | – | –
